Results pooled from the literature.
Lines come from different studies, so protocols differ. Values after ≈ are worked out from the molar mass of the structure shown.

Structure (SMILES) | target or system | assay | setting | measurement | value
O=C1NN=C(N=Cc2ccc(O)cc2O)C1=NNn1c(-c2ccccc2)nc2ccccc2c1=O | Trichophyton rubrum | microbial growth, broth dilution | – | MIC | 53.5 µM (≈ 25 µg/mL)
COc1cccc(-c2nc3ncccn3c2NC(C)(C)CC(C)(C)C)c1 | Leishmania amazonensis | parasite growth, MTT | 72 h, promastigote | IC50 | 17 µM
COc1ccc(S(=O)(=O)c2ccc(C)cc2)c(OC)c1OC | Leishmania braziliensis | parasite growth, MTT | 24 h, promastigote | IC50 | 91.7 µM
COc1ccc(-c2ccc(-c3ccc(C(=N)N)nc3)s2)cc1Cl | NCI-H322M | cell growth or viability, SRB | – | GI50 | 1.67 µM
c1ccc(-c2ccc(CNCC3(N4CCCC4)COC3)o2)cc1 | T98G | cell growth or viability | 30 µM, 48 h | viability | 74.2%
COc1ccc([S+]([O-])c2ccc(OC)c(OC)c2OC)cc1 (stereo not shown) | Leishmania braziliensis | parasite growth, MTT | promastigote | IC50 | 15 µM
Clc1ccccc1-c1ccc(CNCC2(N3CCCC3)COC2)o1 | GBM6 | cell growth or viability | 30 µM, 48 h | viability | 80.6%
COc1ccc(Oc2ccc(-c3c(C)[nH]c(C)c(Cl)c3=O)cc2)cc1 | HEK293 | cell growth or viability | – | IC50 | > 10 µM
CC(C)(C)CC(C)(C)Nc1c(-c2ccc(Cl)cc2)nc2ncccn12 | Leishmania amazonensis | parasite growth, MTT | 72 h, promastigote | IC50 | 36.4 µM
CC1=NN(CNc2ccc(C(=O)O)cc2)C(=O)C1=NNn1c(-c2ccccc2)nc2ccccc2c1=O | Trichophyton rubrum | microbial growth, broth dilution | – | MIC | 101 µM (≈ 50 µg/mL)
Cc1[nH]c(C)c(-c2ccc(OCCCCSc3ccncc3)cc2)c(=O)c1Br | HEK293 | cell growth or viability | – | IC50 | > 10 µM
CCCCc1nc2ncccn2c1NC(C)(C)CC(C)(C)C | Leishmania amazonensis | parasite growth, MTT | 72 h, promastigote | IC50 | 47.8 µM
Cc1[nH]cc(Br)c(=O)c1-c1ccc(Oc2ccccc2)cc1 | HEK293 | cell growth or viability | – | IC50 | > 10 µM
c1cnc2nc(-c3ccc4c(c3)OCO4)c(NCCN3CCOCC3)n2c1 | Leishmania amazonensis | parasite growth, MTT | 72 h, promastigote | IC50 | > 100 µM
CC1=NN(CNC(=O)c2ccccc2)C(=O)C1=NNn1c(-c2ccccc2)nc2ccccc2c1=O | Trichophyton rubrum | microbial growth, broth dilution | – | MIC | 104 µM (≈ 49.8 µg/mL)
CCOC(=O)c1cn(CC)c2cc(N3CCCCCC3)c(F)cc2c1=O | HEK293 | cell growth or viability | – | IC50 | > 10 µM
